Laboratory results published in ChEMBL document CHEMBL3085712, “Protein tyrosine phosphatase 1B (PTP1B) inhibitors from Morinda citrifolia (Noni) and their insulin mimetic activity” (J Nat Prod, 2013).

Key:
[1] = tested on: 3T3-L1; experiment: Increase in 2-NBDG uptake in mouse 3T3L1 cells at 400 ug/ml after 30 mins by fluorescence spectrophotometry relative to DMSO-treated control; assay type: functional
Summary of the method: (§1)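 Mouse 3T3-L1 preadipocytes were differentiated with insulin, IBMX, dexamethasone, rosiglitazone and 10% FBS, then used 7 days after induction at 3 × 10^4 cells/well. Cells were starved 3 h in low-glucose serum-free DMEM, treated 30 min, then given 50 μM 2-NBDG for 1 h (90 min total). After lysis in 0.1 M K3PO4/1% Triton X-100, fluorescence was read at ex 450/em 535 nm; fold versus DMSO; triplicates, mean ± SD.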

[2] = molecular target: T1, Tyrosine-protein phosphatase non-receptor type 1 (Homo sapiens, UniProt P18031); experiment: Inhibition of PTP1B (unknown origin) assessed as p-nitrophenol release from pNPP substrate after 30 mins by spectrophotometry
T1 sequence (P18031 whole entry): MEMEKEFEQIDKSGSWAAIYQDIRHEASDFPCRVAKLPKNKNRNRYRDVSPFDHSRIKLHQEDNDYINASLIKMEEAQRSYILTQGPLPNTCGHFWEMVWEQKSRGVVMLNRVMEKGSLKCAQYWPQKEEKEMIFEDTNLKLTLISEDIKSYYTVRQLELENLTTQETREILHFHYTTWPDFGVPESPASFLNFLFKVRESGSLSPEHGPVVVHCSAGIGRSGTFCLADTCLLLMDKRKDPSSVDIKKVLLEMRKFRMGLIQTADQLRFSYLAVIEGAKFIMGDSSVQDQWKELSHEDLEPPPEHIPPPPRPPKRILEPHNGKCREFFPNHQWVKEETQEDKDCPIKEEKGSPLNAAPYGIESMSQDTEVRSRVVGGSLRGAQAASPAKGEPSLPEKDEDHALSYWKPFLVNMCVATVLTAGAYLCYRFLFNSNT
Summary of the method: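 Commercial PTP1B (0.05–0.1 μg) was incubated with 4 mM p-NPP in 50 mM citrate pH 6.0, 1 mM DTT, 0.1 M NaCl and 1 mM EDTA at 37 °C for 30 min. IC50 came from a seven-concentration curve; triplicates, mean ± SD.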

[3] = tested on: 3T3-L1; experiment: Increase in 2-NBDG uptake in mouse 3T3L1 cells after 30 mins by fluorescence spectrophotometry; assay type: functional, cell-based; summary of the method: as §1

Oc1ccc([C@H]2OC[C@H]3[C@@H]2CO[C@H]3c2ccc(O)c(O)c2)cc1O
fold change (FC) ([1]; in the assay text read “at 20 uM” for “at 400 ug/ml”): 1.52 | IC50 ([2]; read-out: IC50): 21.9 µM | Activity [3]: Dose-dependent effect

Oc1ccc([C@@H]2OC[C@@H]3[C@H]2CO[C@H]3c2ccc(O)c(O)c2)cc1O
IC50 ([2]; read-out: IC50): > 30 µM

O=C(O)/C=C/c1ccc2c(c1)O[C@@H](CO)[C@@H](c1ccc(O)c(O)c1)O2
IC50 ([2]; read-out: IC50): > 30 µM

COc1cc([C@H]2Oc3ccc(/C=C/C(=O)O)cc3O[C@@H]2CO)ccc1O
IC50 ([2]; read-out: IC50): > 30 µM

COc1cc([C@H]2Oc3ccc(C(=O)O)cc3O[C@@H]2CO)ccc1O
IC50 ([2]; read-out: IC50): 19.6 µM

O=C1O[C@@H](c2ccc(O)c(O)c2)[C@@H]2CO[C@@H](c3ccc(O)c(O)c3)[C@H]12
IC50 [2]: Not Active

COc1cc([C@H]2OC[C@H]3[C@@H]2CO[C@@H]3c2cc(OC)c(OC)c(OC)c2)cc(OC)c1OC
fold change (FC) [1]: 1.45 | IC50 ([2]; read-out: IC50): 16.8 µM | Activity [3]: Dose-dependent effect

O=C(O)/C=C/c1ccc2c(c1)O[C@@H](CO)[C@H](c1ccc(O)c(O)c1)O2 (relative stereo)
IC50 ([2]; read-out: IC50): > 30 µM

COc1cc([C@H]2Oc3ccc(CCCO)cc3O[C@@H]2CO)ccc1O (relative stereo)
IC50 ([2]; read-out: IC50): > 30 µM

O=C1O[C@@H](c2ccc(O)c(O)c2)[C@H](CO)/C1=C\c1ccc(O)c(O)c1 (relative stereo)
IC50 [2]: Not Active

COc1cc([C@@H]2OC[C@H]3[C@@H]2CO[C@H]3c2ccc(O)c(OC)c2)ccc1O [(-)-PINORESINOL]
IC50 ([2]; read-out: IC50): 18.7 µM

O=C/C=C/c1ccc2c(c1)O[C@@H](CO)[C@H](c1ccc(O)c(O)c1)O2 [AMERICANIN A]
IC50 [2]: Not Active

CN(CCOc1ccc(CC2SC(=O)NC2=O)cc1)c1ccccn1 (configuration not stated) [ROSIGLITAZONE]
fold change (FC) [1]: 1.7

COc1cc([C@H]2OC[C@H]3[C@@H]2CO[C@@H]3c2cc(OC)c(O)c(OC)c2)cc(OC)c1O [SYRINGARESINOL]
fold change (FC) [1]: 1.46 | IC50 ([2]; read-out: IC50): 15 µM | Activity [3]: Dose-dependent effect

C[C@H]1[C@H](C)CC[C@]2(C(=O)O)CC[C@]3(C)C(=CC[C@@H]4[C@@]5(C)CC[C@H](O)C(C)(C)[C@@H]5CC[C@]43C)[C@H]12 [URSOLIC ACID]
fold change (FC) [1]: 1.82 | Activity [3]: Dose-dependent effect
